{"data": "Experimental data collected from several papers", "target": "Mitogen-activated protein kinase 11 (MAPK11, Homo sapiens, UniProt Q15759)", "note": "Lines come from different studies, so protocols differ."}
{"SMILES": "COc1ncccc1-c1cnn2ccc(N3CCN(C(=O)OC(C)C)CC3)nc12", "observed": "binding", "method": "competition with immobilised ligand", "concentration": "1 µM", "endpoint": "remaining binding", "value": "89%"}
{"SMILES": "Nc1ncc(-c2nc(N3CCOCC3)nc(N3CCOCC3)n2)c(C(F)F)n1", "observed": "binding", "method": "competition with immobilised ligand", "concentration": "10 µM", "endpoint": "remaining binding", "value": "98%"}
{"SMILES": "Cn1cncc1[C@@](O)(COc1ccc(C#N)cc1-c1ccc(OC(F)(F)F)cc1)c1ccc(C#N)cc1", "observed": "cell-free assay", "method": "competition with immobilised ligand", "concentration": "1 µM", "endpoint": "remaining binding", "value": "96%"}
{"SMILES": "CC(C)(C)c1cc(C=C(C#N)C#N)cc(Br)c1O", "observed": "enzyme activity", "mode": "inhibitor", "concentration": "0.5 µM", "endpoint": "remaining activity", "value": "100%"}
{"SMILES": "Cn1cc(-c2cccc(N3CCc4c(sc5c4CC(C)(C)C5)C3=O)c2CO)cc(Nc2ccncn2)c1=O", "observed": "enzyme activity", "mode": "inhibitor", "concentration": "1 µM", "endpoint": "inhibition", "value": "6%"}
{"SMILES": "Cc1nn(C)cc1-c1nc2c(N3CCN(Cc4ccc(Cl)cc4)CC3)c(Cl)cnc2[nH]1", "observed": "binding", "method": "competition with immobilised ligand", "concentration": "1 µM", "endpoint": "remaining binding", "value": "100%"}
{"SMILES": "O=c1[nH]c2ccccc2n1C1CCN(Cc2ccc(-c3[nH]c4cc5ncnc5cc4nc3-c3ccccc3)cc2)CC1", "observed": "cell-free assay", "concentration": "0.5 µM", "endpoint": "remaining signal", "value": "102%"}
{"SMILES": "Cn1cc(-c2cc(F)cc(N3CCn4c(cc5c4CCCC5)C3=O)c2CO)cc(Nc2ccc(N3CCN(C4COC4)CC3)cn2)c1=O", "observed": "enzyme activity", "mode": "inhibitor", "concentration": "0.1 µM", "endpoint": "inhibition", "value": "11%"}
